Data: ChEMBL document CHEMBL4680166, “Dual-functional conjugates improving cancer immunochemotherapy by inhibiting tubulin polymerization and indoleamine-2,3-dioxygenase” (Eur J Med Chem, 2020)
The source made the active and inactive calls. The calls are words filed in the database; no cut-off is given here.

Key:
HeLa [1] = test: Anticancer activity against human HeLa cells assessed as inhibition of cell proliferation measured after 72 hrs by MTT assay; type: functional, cell-based
Summary of the method: (§1)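 Cells (A549, PC-3, HeLa, HUVEC) grown in DMEM with 10% FBS at 37 °C, 5% CO₂. Seeded at 5 × 10⁴ cells/well and allowed 24 h to attach, then exposed 72 h to a concentration series from DMSO stocks. MTT was added for 4 h and formazan dissolved in DMSO, read at 490 nm. Survival taken relative to untreated control. IC50 by Bliss method, three repeats.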

[2] = Toxicity in BALB/c nude mouse transfected with human HeLa cells assessed as lung damage at 15 mg/kg/day, iv for 21 days by H&E staining based immunohistochemistry; type: organism-based; conditions: in vivo, 504 h, time 21 day
Summary of the method: (§2)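 After 3 weeks of daily iv dosing of HeLa-xenografted nude mice, organs were taken from one mouse per group. Fixed in 4% paraformaldehyde, paraffin-embedded and sectioned. Stained with Harris hematoxylin and eosin-phloxine, then examined microscopically for histopathology.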

HeLa [3] = test: Induction of cell cycle arrest in human HeLa cells assessed as accumulation at S phase at 0.5 uM measured after 24 hrs by propidium iodide/RNAse staining based flow cytometry (reference value: 27.8%); type: functional
HeLa [4] = test: Induction of apoptosis in human HeLa cells assessed as upregulation of caspase-3 protein expression at 0.5 uM measured after 24 hrs by western blot analysis; type: functional, cell-based
Summary of the method: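 HeLa cells were treated 24 h at 37 °C and lysed in buffer containing PMSF. Protein quantified by BCA, equal amounts separated by SDS-PAGE and transferred to nitrocellulose. Blocked in 5% milk, primary antibodies overnight at 4 °C, peroxidase secondary 2 h at 25 °C. Detection by chemiluminescence, β-actin as loading control.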

[5] = Toxicity in BALB/c nude mouse transfected with human HeLa cells assessed as liver damage at 15 mg/kg/day, iv for 21 days by H&E staining based immunohistochemistry; type: organism-based; conditions: in vivo, 504 h, time 21 day; summary of the method: as §2
HeLa [6] = test: Induction of apoptosis in human HeLa cells assessed as cell membrane integrity loss, chromatin condensation and apoptotic body formation by measuring reduction in green fluorescence intensity at 0.5 uM measured after 24 hrs by AO/EB dual staining based fluorescence microscopy; type: functional
[7] = Toxicity in BALB/c nude mouse […] with human HeLa cells assessed as body weight changes at 15 mg/kg/day, iv for 21 days; type: organism-based; conditions: in vivo, 504 h, time 21 day
HeLa [8] = test: Induction of apoptosis in human HeLa cells assessed as mitochondrial membrane potential dissipation at 0.5 uM incubated for 24 hrs by JC-1 staining based flow cytometry (reference value: 6.6%); type: functional
[9] = Toxicity in BALB/c nude mouse transfected with human HeLa cells assessed as liver damage at 30 mg/kg/day, iv for 21 days by H&E staining based immunohistochemistry; type: organism-based; conditions: in vivo, 504 h, time 21 day
Summary of the method: (§3)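 HeLa xenografts were grown s.c. in male BALB/c nude mice, which received i.v. tail-vein doses once daily for 21 days in Tween 80/saline vehicle, with saline controls. After 3 weeks the mice were sacrificed. Organs from one mouse per group were fixed in 4% paraformaldehyde, paraffin-embedded and sectioned. Sections were dewaxed, stained with Harris hematoxylin and eosin-phloxine, and examined microscopically for histopathologic changes.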

HeLa [10] = test: Induction of intracellular reactive oxygen species generation in human HeLa cells at 0.5 uM measured after 24 hrs by DCFH-DA staining based flow cytometry relative to CA-4; type: functional
[11] = Toxicity in BALB/c nude mouse transfected with human HeLa cells assessed as spleen damage at 30 mg/kg/day, iv for 21 days by H&E staining based immunohistochemistry; type: organism-based; conditions: in vivo, 504 h, time 21 day; summary of the method: as §3
[12] = Toxicity in BALB/c nude mouse transfected with human HeLa cells assessed as heart damage at 30 mg/kg/day, iv for 21 days by H&E staining based immunohistochemistry; type: organism-based; conditions: in vivo, 504 h, time 21 day; summary of the method: as §3
HeLa [13] = test: Induction of apoptosis in human HeLa cells assessed as necrotic cells at 0.5 uM measured after 24 hrs by Annexin-V-FITC and PI staining based flow cytometry (reference value: 0.956%); type: functional
Summary of the method: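 HeLa cells were treated 24 h, washed twice in PBS and resuspended in binding buffer. Stained with annexin V-FITC and PI for 30 min in the dark at room temperature, then analysed by flow cytometry.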

Tubulin (Homo sapiens) = Tubulin (Homo sapiens) (UniProt P68371+Q9H4B7+P0DPH7+P68366+Q13509+Q71U36+P04350+Q3ZCM7+P07437+P68363+Q9BQE3+Q6PEY2+Q13885+Q9BVA1+Q9BUF5); test: Inhibition of tubulin polymerization in human HeLa cells assessed as disruption of microtubule network organization measured after 24 hrs by DAPI staining based immunofluorescence method; type: cell-based; conditions: dose 0.1-0.5 µM
Summary of the method: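 HeLa cells in six-well plates were treated 24 h. Fixed in 4% paraformaldehyde (37 °C, 15 min), permeabilised with 0.5% Triton X-100 and blocked with 10% goat serum. Incubated with α-tubulin primary antibody overnight, then fluorescent secondary antibody 1 h, with DAPI for nuclei. Imaged by confocal microscopy.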

HUVEC = test: Cytotoxicity against HUVEC cells assessed as inhibition of cell proliferation measured after 72 hrs by MTT assay; type: cell-based; conditions: Homo sapiens; summary of the method: as §1
HeLa [14] = test: Induction of cell cycle arrest in human HeLa cells assessed as accumulation at G1 phase at 0.5 uM measured after 24 hrs by propidium iodide/RNAse staining based flow cytometry (reference value: 61.5%); type: functional
[15] = Toxicity in BALB/c nude mouse transfected with human HeLa cells assessed as heart damage at 15 mg/kg/day, iv for 21 days by H&E staining based immunohistochemistry; type: organism-based; conditions: in vivo, 504 h, time 21 day; summary of the method: as §2
HeLa [16] = test: Induction of intracellular reactive oxygen species generation in human HeLa cells at 0.5 uM measured after 24 hrs by DCFH-DA staining based flow cytometry (reference value: 6.47%); type: functional
HeLa [17] = test: Induction of apoptosis in human HeLa cells assessed as mitochondrial membrane potential dissipation by measuring increase in green fluorescence intensity at 0.5 uM incubated for 24 hrs by JC-1 staining based fluorescence microscopic analysis; type: functional, cell-based
[18] = Toxicity in BALB/c nude mouse transfected with human HeLa cells assessed as lung damage at 30 mg/kg/day, iv for 21 days by H&E staining based immunohistochemistry; type: organism-based; conditions: in vivo, 504 h, time 21 day; summary of the method: as §3

With COc1ccc(/C=C\c2cc(OC)c(OC)c(OC)c2)cc1OC(=O)c1cccc(Cn2cc(CCOC(=O)[C@H](N)Cc3cn(C)c4ccccc34)nn2)c1 the IC50 (HeLa [1]) was 70 nM, the Activity [2] was “Non-Toxic” and the Activity (HeLa [3]) was 17.05%. The Activity (HeLa [4]) was “Active”, the Activity [5] was “Non-Toxic” and the Activity (HeLa [6]) was “Active”. The Activity [7] was “Non-Toxic”, the Activity (HeLa [8]) was 68.8% and the Activity [9] was “Non-Toxic”. For the same molecule, the “fold change (FC)” value (HeLa [10]) was 2.3, the Activity [11] was “Non-Toxic” and the Activity [12] was “Non-Toxic”. The Activity (HeLa [13]) was 0.637%, the inhibition (Tubulin (Homo sapiens)) was “Dose-dependent effect” and the IC50 (HUVEC) was 1520 nM. For the same molecule, the Activity (HeLa [14]) was 6.69%, the Activity [15] was “Non-Toxic” and the Activity (HeLa [16]) was 49.7%. The Activity (HeLa [17]) was “Active” and the Activity [18] was “Non-Toxic”.
